Assay results taken from article PMC4979564 (JCI insight, 2016).
pIC50: −log10 of the molar value.

Legend:
[1] = system: BDL-induced liver fibrosis; assay: Bile duct ligation; type: in vivo, mouse; conditions: for progression of established BDL-induced liver fibrosis: treatment started on day 6 after BDL; for gene expression of fibrosis markers collagen-1, Tgfβ1, αSma, Timp1: wild-type mice with BDL
CB1R [2] = target: T1, CB1R (Mus musculus, UniProt P47746); assay: Upper GI motility assay; type: in vivo
T1 sequence (P47746 whole entry): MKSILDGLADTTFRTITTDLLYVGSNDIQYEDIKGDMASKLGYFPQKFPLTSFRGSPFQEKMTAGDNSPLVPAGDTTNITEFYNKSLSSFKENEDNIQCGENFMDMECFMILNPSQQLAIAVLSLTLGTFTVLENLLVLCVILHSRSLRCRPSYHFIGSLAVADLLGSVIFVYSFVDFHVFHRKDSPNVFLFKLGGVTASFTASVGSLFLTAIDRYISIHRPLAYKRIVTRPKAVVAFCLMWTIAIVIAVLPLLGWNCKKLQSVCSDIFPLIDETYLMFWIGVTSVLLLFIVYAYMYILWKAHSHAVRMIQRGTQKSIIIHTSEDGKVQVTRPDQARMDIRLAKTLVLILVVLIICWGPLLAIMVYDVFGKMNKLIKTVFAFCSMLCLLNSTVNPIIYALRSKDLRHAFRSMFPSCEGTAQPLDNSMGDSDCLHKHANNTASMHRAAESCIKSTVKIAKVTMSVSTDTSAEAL

Caco-2 = Caco-2 permeability assay; type: in vitro ADME
[3] = Pharmacokinetics in Sprague-Dawley rats; type: in vivo, rat
hERG = hERG (Homo sapiens, UniProt Q12809); assay: hERG K+ current inhibition; type: biochemical; conditions: read-out: IC50 for inhibition of the K+ current mediated by hERG; in vitro
Sequence of hERG (Q12809 whole entry): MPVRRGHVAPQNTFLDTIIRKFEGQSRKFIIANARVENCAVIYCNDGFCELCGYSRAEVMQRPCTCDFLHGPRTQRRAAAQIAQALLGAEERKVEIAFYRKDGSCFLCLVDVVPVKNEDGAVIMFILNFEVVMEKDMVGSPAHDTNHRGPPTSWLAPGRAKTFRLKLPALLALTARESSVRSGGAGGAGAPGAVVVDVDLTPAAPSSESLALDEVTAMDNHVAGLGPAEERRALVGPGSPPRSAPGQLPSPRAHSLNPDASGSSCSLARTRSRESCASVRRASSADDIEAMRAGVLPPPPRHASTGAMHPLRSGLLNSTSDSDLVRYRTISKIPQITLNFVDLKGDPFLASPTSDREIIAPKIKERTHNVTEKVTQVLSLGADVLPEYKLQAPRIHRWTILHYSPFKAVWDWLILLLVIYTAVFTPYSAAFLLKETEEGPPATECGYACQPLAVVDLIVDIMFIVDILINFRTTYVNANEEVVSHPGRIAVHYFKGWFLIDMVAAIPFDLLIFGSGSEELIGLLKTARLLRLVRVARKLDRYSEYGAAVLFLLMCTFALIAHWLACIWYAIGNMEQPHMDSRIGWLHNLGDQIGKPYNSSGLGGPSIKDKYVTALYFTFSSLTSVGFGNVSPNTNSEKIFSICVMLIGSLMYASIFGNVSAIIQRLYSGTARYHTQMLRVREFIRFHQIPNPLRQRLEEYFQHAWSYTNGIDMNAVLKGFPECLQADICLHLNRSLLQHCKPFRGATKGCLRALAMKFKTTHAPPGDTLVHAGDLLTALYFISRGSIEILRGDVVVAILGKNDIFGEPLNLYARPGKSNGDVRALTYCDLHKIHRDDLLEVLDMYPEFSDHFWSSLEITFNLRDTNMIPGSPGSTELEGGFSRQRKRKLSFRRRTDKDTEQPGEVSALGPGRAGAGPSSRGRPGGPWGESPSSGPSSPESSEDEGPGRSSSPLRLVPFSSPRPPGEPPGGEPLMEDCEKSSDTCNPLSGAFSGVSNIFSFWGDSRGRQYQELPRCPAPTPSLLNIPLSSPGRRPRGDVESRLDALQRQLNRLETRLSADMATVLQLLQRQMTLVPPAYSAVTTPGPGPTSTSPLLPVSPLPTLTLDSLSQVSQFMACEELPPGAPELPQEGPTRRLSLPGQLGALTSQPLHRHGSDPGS

[4] = system: CCl4-induced liver fibrosis; assay: CCl4-induced liver fibrosis; type: in vivo, mouse; conditions: 3 mg/kg/d for 4 weeks with CCl4 twice weekly
anxiety-like behavior = assay: Elevated plus-maze test; type: in vivo, mouse
iNOS = iNOS (Mus musculus, UniProt P29477); type: cell-based; conditions: for concentration range of concentration-dependent inhibition of iNOS activity: extracts of RAW 264.7 macrophages treated with LPS + γ-interferon
Method in brief: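 RAW 264.7 mouse macrophages (100,000 cells/well) primed 24 h with LPS (50 ng/ml) plus γ-interferon (10 ng/ml) to induce iNOS. Test compound was then added for 1 h. Activity was read with a fluorimetric cell-associated NOS detection kit per supplier's protocol. Diphenylene iodonium (1 mM) served as positive control. One-way ANOVA with Dunnett's test against LPS+γ-interferon control.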

[5] = 2-strain Ames test for in vitro genotoxicity; conditions: up to 125 μg/ml
Pharmacokinetics in mice = type: in vivo, mouse; conditions: oral
CB1R [6] = target: T1, CB1R; assay: Brain CB1R occupancy by CB1R PET; type: in vivo; conditions: acute or chronic treatment, 3–30 mg/kg
CB2R = conditions: binding, CHO-K1 membranes
[7] = Liver microsomal stability assay; type: in vitro ADME; conditions: mouse, rat, or human liver microsomes, 1 hour at 37°C
[8] = Plasma ALT and AST after 28-day chronic oral administration; type: in vivo, mouse; conditions: for plasma ALT / plasma AST: 28-day chronic oral
Method in brief: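 Mice received test compound by daily oral gavage. Blood was collected at sacrifice, and serum ALT and AST were measured on an automated clinical chemistry analyzer.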

[9] = Tissue distribution by LC-MS/MS after oral dosing; type: in vivo, mouse
recombinant bovine eNOS = recombinant bovine eNOS (Bos taurus, UniProt P29473); assay: Radioisotopic eNOS activity assay; type: biochemical; conditions: recombinant eNOS enzyme
Method in brief: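 Recombinant bovine eNOS was incubated with test compound. Activity was taken as the rate of conversion of [3H]L-arginine to [3H]L-citrulline, using a radioisotopic NOS assay kit per supplier's instructions. L-NNA (100 μM) served as positive control. One-way ANOVA with Dunnett's test.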

κ opioid receptor = assay: Safety screen; type: binding; conditions: 1 μM
CB1R [10] = target: T1, CB1R; assay: [35S]GTPγS-binding assay; type: biochemical; conditions: no agonist
CB1R [11] = target: CB1R (Homo sapiens, UniProt P21554); assay: Safety screen; type: binding; conditions: 1 μM
Sequence of CB1R (Homo sapiens, UniProt P21554) (P21554 whole entry): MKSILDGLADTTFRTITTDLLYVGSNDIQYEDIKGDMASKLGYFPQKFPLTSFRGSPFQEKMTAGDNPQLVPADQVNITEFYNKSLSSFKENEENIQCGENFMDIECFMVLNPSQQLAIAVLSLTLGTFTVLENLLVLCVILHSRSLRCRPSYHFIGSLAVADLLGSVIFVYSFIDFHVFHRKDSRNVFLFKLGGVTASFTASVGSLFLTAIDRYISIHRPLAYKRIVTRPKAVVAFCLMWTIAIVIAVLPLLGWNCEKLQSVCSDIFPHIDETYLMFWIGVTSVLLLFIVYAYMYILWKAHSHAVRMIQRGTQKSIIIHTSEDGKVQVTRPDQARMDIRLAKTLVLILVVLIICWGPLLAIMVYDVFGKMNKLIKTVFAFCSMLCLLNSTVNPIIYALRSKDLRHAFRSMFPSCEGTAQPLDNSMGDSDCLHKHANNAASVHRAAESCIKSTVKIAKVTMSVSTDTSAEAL

**Q.** With `CC(=N)NCc1cccc(CN)c1` [1400W, reference compound] as the compound, how does the “progression of established BDL-induced liver fibrosis” value ([1]; 10 mg/kg daily) read?
**A.** The value was “attenuated fibrosis to the same extent as rimonabant”.

**Q.** What does the source list for `C/C(N)=N\C(=N/S(=O)(=O)c1ccc(C(F)(F)F)cc1)N1C[C@H](c2ccccc2)C(c2ccc(Cl)cc2)=N1` [MRI-1867]?
**A.** reversal of inhibition of upper GI motility caused by CB1R agonist arachidonoyl 2-chloroethylamide (CB1R [2]; 10 mg/kg agonist): dose-dependently reversed; upper GI motility (inverse agonism) (CB1R [2]; oral doses of 3–10 mg/kg, control mice, no effect in CBr1−/− mice): significantly increased upper GI motility; efflux ratio (Caco-2): 2.5; BDL-induced increase in hepatic iNOS gene expression ([1]; 3 mg/kg/d oral): completely prevented; BDL-induced increase in hepatic iNOS protein (immunostaining) ([1]; 3 mg/kg/d oral): completely prevented; BDL-induced increase in iNOS function (hepatic iNOS enzyme activity, protein nitrosylation) ([1]; 3 mg/kg/d oral): completely prevented; macrophage infiltration, hepatocyte apoptosis and elevated Ccl2 after BDL ([1]; 3 mg/kg/d oral): more effectively suppressed; BDL-induced fibrosis in cnr1−/− mice ([1]; cnr1−/− mice, 3 mg/kg/d oral): further attenuated; progression of established BDL-induced liver fibrosis ([1]; 3 mg/kg/d oral): completely arrest the progression; gene expression of fibrosis markers collagen-1, Tgfβ1, αSma, Timp1 ([1]; 3 mg/kg/d oral): significantly reduced; BDL-induced ductular proliferation ([1]; wild-type mice, 3 mg/kg/d oral): attenuated significantly more effectively; oral bioavailability ([3]; AUC oral gavage versus intravenous, 3 mg/kg, Sprague-Dawley rats): 81%; Plasma t1/2 ([3]; oral, rats): ~ 4 hours; pIC50 (hERG): 5.29; CCl4-induced fibrosis (Sirius red, Hyp content, fibrogenic gene expression, iNOS protein) [4]: attenuated significantly more; anxiety-like behavior in the elevated plus maze (anxiety-like behavior; doses up to 30 mg/kg): did not induce anxiety-like behavior; concentration range of concentration-dependent inhibition of iNOS activity (iNOS): 1 to 10 µM; Ames test genotoxicity [5]: negative; Plasma t1/2 (Pharmacokinetics in mice): ~ 4 hours; displacement of a CB1R PET ligand in brain (CB1R [6]): failed to cause significant displacement; selectivity for CB1R over CB2R (CB2R): > 500 fold; compound remaining unmetabolized [7]: 46%–62%; hepatotoxicity ([8]; 28-day chronic oral doses of 3 or 30 mg/kg): no hepatotoxicity; plasma ALT ([8]; 3 mg/kg): 31.8 ± 4.8 U/l; plasma AST ([8]; 3 mg/kg): 44.0 ± 6.1 U/l; plasma ALT ([8]; 30 mg/kg): 26.2 ± 3.4 U/l; plasma AST ([8]; 30 mg/kg): 36.2 ± 1.2 U/l; unbound drug concentrations in the brain ([9]; 10 times higher dose (30 mg/kg), acute or chronic oral, 1 hour after dose): 0.9 to 1.2 nM; brain/plasma Cmax ratio ([9]; acute or 28-day chronic oral administration, 3 mg/kg): ~ 3%; brain concentration of unbound drug ([9]; acute or chronic oral dosing, 3 mg/kg, 1 hour after dose): 0.2 to 0.3 nM; brain penetrance and brain CB1R occupancy in mdr1α−/− mice ([9]; mdr1α−/− mice): marked increase; accumulation in the liver ([9]; oral dosing): accumulated highly in the liver; effect on eNOS activity (recombinant bovine eNOS): unaffected; displacement at κ opioid receptor (κ opioid receptor): 61%; GTPγS binding in the absence of an agonist (inverse agonism) (CB1R [10]): concentration-dependent decreases in GTPγS binding; displacement at CB1R (CB1R [11]): 93%

**Q.** What does the source list for `CC(=N)N` [acetamidine]?
**A.** concentration range of concentration-dependent inhibition of iNOS activity (iNOS): 1 to 10 µM; effect on eNOS activity (recombinant bovine eNOS): unaffected

**Q.** Which “BDL-induced increase in hepatic iNOS gene expression” value ([1]; 3 mg/kg/d oral) does the source give for `Cc1c(C(=O)NN2CCCCC2)nn(-c2ccc(Cl)cc2Cl)c1-c1ccc(Cl)cc1` [rimonabant, reference compound] here?
**A.** Its value is “only partially reduced”.

**Q.** What about the “BDL-induced increase in hepatic iNOS protein (immunostaining)” value ([1]; 3 mg/kg/d oral) of the same compound?
**A.** The value was “did not affect”.

**Q.** And the “BDL-induced increase in iNOS function (hepatic iNOS enzyme activity, protein nitrosylation)” value ([1]; 3 mg/kg/d oral)?
**A.** Its value is “no significant effect”.

**Q.** And the “gene expression of fibrosis markers collagen-1, Tgfβ1, αSma, Timp1” value ([1]; 3 mg/kg/d oral)?
**A.** Its value is “significantly reduced”.

**Q.** And the “anxiety-like behavior in the elevated plus maze” value (anxiety-like behavior; 3 mg/kg)?
**A.** The value was “caused pronounced anxiety”.

**Q.** What about the “inhibition of iNOS activity” value (iNOS; up to 100 μM) of the same compound?
**A.** Its value is “did not inhibit iNOS”.

**Q.** What about the “effect on eNOS activity” value (recombinant bovine eNOS) of the same compound?
**A.** The value was “Lack of effect”.
